Source: ChEMBL document CHEMBL4808178 (J Med Chem, 2021)
Calls of active or inactive are those of the source. The calls are words filed in the database; no cut-off is given here.

Assays:
HCT-116 [1] = experiment: Induction of cell cycle arrest in human HCT116 cells assessed as accumulation at G0/G1 phase at 20 uM after 24 hrs by propidium iodide-staining based flow cytometry (reference value: 48.89%); type: functional
HCT-116 [2] = experiment: Induction of apoptosis in human HCT116 cells assessed as necrotic cells at 5 uM after 24 hrs by annexin V-FITC/propidium iodide staining based flow cytometry (reference value: 5.6%); type: functional
T-24 = experiment: Cytotoxicity against human T24 cells assessed as reduction in cell viability incubated for 72 hrs by MTT assay; type: functional, cell-based; details: T-24, 72 h
Outline: (§1)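 About 5 × 10³ cells/well, seeded overnight at 37 °C, 5% CO₂, in DMEM or RPMI-1640 with 10% FBS and antibiotics. DMSO-dissolved compounds diluted in medium, exposure 72 h.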

HCT-116 [3] = experiment: Antitumor activity against human HCT116 cells xenografted in BALB/c athymic nude mouse assessed as tumor growth inhibition at 60 mg/kg, po administered twice daily for 4 weeks and measured every 3 days; type: functional; details: HCT-116, po, 672 h, read-out: TGI
Outline: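 Male BALB/c athymic nude mice, 5 weeks old, 16−18 g, given 0.2 mL of 5 × 10⁷ cells/mL HCT-116 in right armpit. At about 100 mm³, randomized to groups of five; intragastric dosing twice daily for 4 weeks. Tumor volume and body weight every 3 days; tumors weighed after sacrifice; organs HE-stained.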

[4] = Clearance in Sprague-Dawley rat at 25 mg/kg, po measured up to 48 hrs by LC-MS/MS analysis; type: ADME, organism-based; details: in vivo
Outline: (§2)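 Overnight-fasted male SD rats (about 250−270 g), three per group, single oral 25 mg/kg; test compound suspended in 5% CMC-Na, control as sodium salt in phosphate buffer. Blood sampled 0.25–48 h, plasma by centrifugation, stored −40 °C, quantified by LC−MS/MS against plasma standard curve (3–3000 ng/mL) with internal standard; model-fitted PK parameters.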

MCF7 = experiment: Cytotoxicity against human MCF7 cells assessed as reduction in cell viability incubated for 72 hrs by MTT assay; type: functional, cell-based; details: MCF7, 72 h; outline: as §1
[5] = Tmax in Sprague-Dawley rat at 25 mg/kg, po measured up to 48 hrs by LC-MS/MS analysis; type: ADME, organism-based; details: in vivo
Outline: (§3)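 Overnight-fasted male SD rats (250−270 g, n = 3/group), single oral 25 mg/kg in 5% CMC-Na (reference sodium salt in phosphate buffer); plasma at 0.25–48 h (12 timepoints), stored −40 °C; LC−MS/MS with internal-standard calibration 3–3000 ng/mL; parameters fitted by model.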

HT-29 = experiment: Cytotoxicity against human HT-29 cells assessed as reduction in cell viability incubated for 72 hrs by MTT assay; type: functional, cell-based; details: HT-29, 72 h
[6] = AUC(0 to infinity) in Sprague-Dawley rat at 25 mg/kg, po measured up to 48 hrs by LC-MS/MS analysis; type: ADME, organism-based; set-up: route oral, dose 25 mg/kg, time <=48; details: in vivo; outline: as §2
HCT-116 [7] = experiment: Induction of apoptosis in human HCT116 cells assessed as late apoptotic cells at 5 uM after 24 hrs by annexin V-FITC/propidium iodide staining based flow cytometry (reference value: 5.1%); type: functional
L02 = experiment: Cytotoxicity against human L02 cells assessed as reduction in cell viability incubated for 72 hrs by MTT assay; type: cell-based; details: L02, 72 h; outline: as §1
[8] = Half life in Sprague-Dawley rat at 25 mg/kg, po measured up to 48 hrs by LC-MS/MS analysis; type: ADME, organism-based; details: in vivo; outline: as §2
[9] = MRT(0 to infinity) in Sprague-Dawley rat at 25 mg/kg, po measured up to 48 hrs by LC-MS/MS analysis; type: ADME, organism-based; details: in vivo; outline: as §3
HCT-116 [10] = experiment: Induction of apoptosis in human HCT116 cells assessed as viable cells at 5 uM after 24 hrs by annexin V-FITC/propidium iodide staining based flow cytometry (reference value: 88.3%); type: functional; details: read-out: Activity
[11] = Volume of distribution in Sprague-Dawley rat at 25 mg/kg, po measured up to 48 hrs by LC-MS/MS analysis; type: ADME, organism-based; details: in vivo; outline: as §3
HCT-116 [12] = experiment: Induction of cell cycle arrest in human HCT116 cells assessed as accumulation at S phase at 20 uM after 24 hrs by propidium iodide-staining based flow cytometry (reference value: 36.43%); type: functional
[13] = target: T1, Aldehyde dehydrogenase 1A1 (Homo sapiens) (UniProt P00352); experiment: Inhibition of ALDH1A1 in human HCT116 cells at 5 uM after 24 hrs by aldefluor staining based fluorescence analysis; type: cell-based; details: HCT-116
T1 sequence (whole entry): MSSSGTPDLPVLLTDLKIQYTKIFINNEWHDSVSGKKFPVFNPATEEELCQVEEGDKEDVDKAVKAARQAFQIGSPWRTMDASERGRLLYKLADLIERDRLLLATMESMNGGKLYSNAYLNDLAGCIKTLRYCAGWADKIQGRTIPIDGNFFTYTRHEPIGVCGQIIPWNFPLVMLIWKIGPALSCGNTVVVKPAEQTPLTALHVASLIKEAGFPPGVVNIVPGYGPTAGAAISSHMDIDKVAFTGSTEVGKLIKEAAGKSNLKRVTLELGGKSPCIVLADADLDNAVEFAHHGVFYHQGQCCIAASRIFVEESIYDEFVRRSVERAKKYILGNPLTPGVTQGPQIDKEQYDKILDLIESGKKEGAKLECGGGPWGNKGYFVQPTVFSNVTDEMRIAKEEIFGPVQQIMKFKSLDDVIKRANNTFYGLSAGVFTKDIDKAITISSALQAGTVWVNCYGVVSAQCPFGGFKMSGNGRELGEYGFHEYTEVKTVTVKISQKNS
Outline: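 HCT-116 cells, 2 × 10⁵/well, grown overnight at 37 °C, 5% CO₂, then treated 24 h (vehicle DMSO). Aldefluor staining read in FITC channel by FACS for proportion of ALDH⁺ cells; DEAB-pretreated cells set baseline fluorescence.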

HCT-116 [14] = experiment: Induction of apoptosis in human HCT116 cells assessed as early apoptotic cells at 5 uM after 24 hrs by annexin V-FITC/propidium iodide staining based flow cytometry (reference value: 1%); type: functional
[15] = AUC(0 to t) in Sprague-Dawley rat at 25 mg/kg, po measured up to 48 hrs by LC-MS/MS analysis; type: ADME, organism-based; set-up: route oral, dose 25 mg/kg, time <=48; details: in vivo; outline: as §2
PC-3 = experiment: Cytotoxicity against human PC3 cells assessed as reduction in cell viability incubated for 72 hrs by MTT assay; type: functional, cell-based; details: PC-3, 72 h; outline: as §1
HCT-116 [16] = experiment: Inhibition of cell stemness in human HCT116 cells assessed as inhibition of CD44+/CD133+ expression at 20 uM after 24 hrs by flow cytometry analysis; type: functional
Outline: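 ALDH⁺ HCT-116 subpopulation sorted by flow cytometry; 2 × 10⁵ cells/well seeded overnight at 37 °C, 5% CO₂; treated 20 μM for 24 h (vehicle DMSO); stained with PE anti-CD133 and FITC anti-CD44 30 min; CD44⁺/CD133⁺ read by flow cytometry.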

[17] = MRT(0 to t) in Sprague-Dawley rat at 25 mg/kg, po measured up to 48 hrs by LC-MS/MS analysis; type: ADME, organism-based; details: in vivo; outline: as §3
HCT-116 [18] = experiment: Cytotoxicity against human HCT-116 cells assessed as reduction in cell viability incubated for 72 hrs by MTT assay; type: functional, cell-based; details: HCT-116, 72 h; outline: as §1
HCT-116 [19] = experiment: Inhibition of cell stemness in human HCT116 cells assessed as morphological alterations at 5 uM after 10 days by microscopic analysis; type: functional, cell-based; details: time 10.0 day
Outline: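 Sorted ALDH⁺ HCT-116 cells, 800/well, in serum-free DMEM with B27 (1:50), EGF 20 ng/mL, β-FGF 10 ng/mL; co-incubated with compound (5 μM) or DMSO vehicle for 10 days; sphere number, diameter and morphology scored from microscopy images; mean ± SD, n = 3.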

[20] = Cmax in Sprague-Dawley rat at 25 mg/kg, po measured up to 48 hrs by LC-MS/MS analysis; type: ADME, organism-based; set-up: route oral, dose 25 mg/kg, time <=48; details: in vivo; outline: as §2
HCT-116 [21] = experiment: Induction of cell cycle arrest in human HCT116 cells assessed as accumulation at G2/M phase at 20 uM after 24 hrs by propidium iodide-staining based flow cytometry (reference value: 14.67%); type: functional

## O=C(O)c1ccc2c(c1)nc(Nc1cccc(Cl)c1)c1ccncc12 [SILMITASERTIB]
HCT-116 [1]
  Activity: 62.48%
HCT-116 [2]
  Activity: 4.2%
T-24
  IC50: 12.9 µM
HCT-116 [3]
  inhibition in vivo at 60 mg/kg: 15%
[4]
  CL/F: 10.5 mL/min/kg
MCF7
  IC50: 15.3 µM
[5]
  Tmax: 2 h
HT-29
  IC50: 16 µM
[6]
  AUC(0-inf): 40000 ng·h/mL
HCT-116 [7]
  Activity: 8.3%
L02
  IC50: 23 µM
[8]
  half-life: 5.82 h
[9]
  MRT inf: 6.52 h
HCT-116 [10]
  viability at 5 µM: 80.7%
[11]
  Vd: 2.39 L/kg
HCT-116 [12]
  Activity: 26.31%
[13]
  inhibition: 61%
HCT-116 [14]
  Activity: 6.8%
[15]
  AUC(0-t) at 48 h: 38900 ng·h/mL
PC-3
  IC50: 12.8 µM
HCT-116 [16]
  inhibition at 20 µM: 58%
[17]
  MRT last at 48 h: 6.45 h
HCT-116 [18]
  IC50: 13.2 µM
HCT-116 [19]
  inhibition: Active
[20]
  Cmax: 6790 ng/mL
HCT-116 [21]
  Activity: 11.21%
